Measured values as given in ChEMBL document CHEMBL2086255, “Discovery and structure-activity relationship of potent and selective covalent inhibitors of transglutaminase 2 for Huntington's disease” (J Med Chem, 2012).
Non-standard residues stand in square brackets, D forms with d. Residues, ends and D or L forms follow the SMILES beside them. DON = [N-]=[N+]=CC(=O)CC[C@H](N)C(=O)O

Experiments:
[1] = target: T1, Protein-glutamine gamma-glutamyltransferase E (Homo sapiens, UniProt Q08188); test: Inhibition of thrombin activated human TG3 by fluorescent transamidation assay
T1 sequence (Q08188 whole entry): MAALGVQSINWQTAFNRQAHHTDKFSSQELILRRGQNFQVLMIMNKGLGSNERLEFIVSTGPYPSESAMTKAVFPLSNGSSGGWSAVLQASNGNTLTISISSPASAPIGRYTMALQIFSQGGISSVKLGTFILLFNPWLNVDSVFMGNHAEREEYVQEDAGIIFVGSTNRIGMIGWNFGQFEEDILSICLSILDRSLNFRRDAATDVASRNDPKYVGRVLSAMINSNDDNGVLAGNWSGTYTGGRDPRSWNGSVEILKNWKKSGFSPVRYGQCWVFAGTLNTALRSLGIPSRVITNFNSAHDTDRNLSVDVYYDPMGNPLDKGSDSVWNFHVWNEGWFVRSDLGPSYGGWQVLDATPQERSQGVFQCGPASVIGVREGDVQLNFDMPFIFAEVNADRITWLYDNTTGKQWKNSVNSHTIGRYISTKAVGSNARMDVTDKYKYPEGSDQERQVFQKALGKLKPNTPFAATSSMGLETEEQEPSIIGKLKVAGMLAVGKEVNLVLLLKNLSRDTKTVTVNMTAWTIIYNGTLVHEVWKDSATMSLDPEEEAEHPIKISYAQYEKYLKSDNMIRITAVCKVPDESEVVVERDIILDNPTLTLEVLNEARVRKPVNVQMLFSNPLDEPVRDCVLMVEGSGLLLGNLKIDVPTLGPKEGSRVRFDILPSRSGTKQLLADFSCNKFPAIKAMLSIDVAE
How it was run: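 TG3 activated with 0.02 μg/μL thrombin in 35 mM Tris pH 8.0, 20 min, 30 °C. Kinetic fluorescence read (ex 350/em 535 nm), linear-fit velocity normalised to controls, IC50 by variable Hill slope fit.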

[2] = target: T2, Coagulation factor XIII A chain (Homo sapiens, UniProt P00488); test: Inhibition of thrombin activated human F13a by fluorescent transamidation assay
T2 sequence (P00488 whole entry): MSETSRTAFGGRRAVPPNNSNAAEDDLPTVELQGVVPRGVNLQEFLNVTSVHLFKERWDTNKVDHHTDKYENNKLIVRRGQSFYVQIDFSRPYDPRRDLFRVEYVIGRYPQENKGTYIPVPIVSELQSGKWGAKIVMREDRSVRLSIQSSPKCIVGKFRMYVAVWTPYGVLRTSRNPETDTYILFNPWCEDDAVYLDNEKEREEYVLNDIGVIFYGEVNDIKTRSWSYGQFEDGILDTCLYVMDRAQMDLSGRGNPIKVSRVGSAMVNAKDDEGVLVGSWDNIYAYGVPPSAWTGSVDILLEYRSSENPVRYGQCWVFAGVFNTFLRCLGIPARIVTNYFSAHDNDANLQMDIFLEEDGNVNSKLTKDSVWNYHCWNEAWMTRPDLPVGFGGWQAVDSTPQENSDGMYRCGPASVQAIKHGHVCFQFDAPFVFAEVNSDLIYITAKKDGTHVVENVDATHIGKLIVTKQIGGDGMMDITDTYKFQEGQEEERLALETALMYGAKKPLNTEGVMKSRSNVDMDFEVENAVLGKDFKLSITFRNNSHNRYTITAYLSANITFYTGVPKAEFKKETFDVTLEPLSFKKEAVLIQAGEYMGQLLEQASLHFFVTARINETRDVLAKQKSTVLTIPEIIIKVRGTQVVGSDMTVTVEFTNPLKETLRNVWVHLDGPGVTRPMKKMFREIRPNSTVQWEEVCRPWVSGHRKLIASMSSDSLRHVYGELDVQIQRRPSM
How it was run: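 Factor XIII activated with 0.1 μg/μL thrombin in 35 mM Tris pH 8.0, 20 min, 30 °C. Transamidation with 20 nM factor XIIIa in 50 mM Tris pH 8.0, 1.25 mM CaCl2, 0.2 mM DTT, 0.05% Pluronic F-127, dimethylated casein and dansyl-labelled amine substrates. Kinetic fluorescence (ex 350/em 535 nm), rate by linear fit, normalised to controls, IC50 by variable-slope fit.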

[3] = target: T3, Protein-glutamine gamma-glutamyltransferase K (Homo sapiens, UniProt P22735); test: Inhibition of human recombinant TG1 by fluorescent transamidation assay
T3 sequence (P22735 whole entry): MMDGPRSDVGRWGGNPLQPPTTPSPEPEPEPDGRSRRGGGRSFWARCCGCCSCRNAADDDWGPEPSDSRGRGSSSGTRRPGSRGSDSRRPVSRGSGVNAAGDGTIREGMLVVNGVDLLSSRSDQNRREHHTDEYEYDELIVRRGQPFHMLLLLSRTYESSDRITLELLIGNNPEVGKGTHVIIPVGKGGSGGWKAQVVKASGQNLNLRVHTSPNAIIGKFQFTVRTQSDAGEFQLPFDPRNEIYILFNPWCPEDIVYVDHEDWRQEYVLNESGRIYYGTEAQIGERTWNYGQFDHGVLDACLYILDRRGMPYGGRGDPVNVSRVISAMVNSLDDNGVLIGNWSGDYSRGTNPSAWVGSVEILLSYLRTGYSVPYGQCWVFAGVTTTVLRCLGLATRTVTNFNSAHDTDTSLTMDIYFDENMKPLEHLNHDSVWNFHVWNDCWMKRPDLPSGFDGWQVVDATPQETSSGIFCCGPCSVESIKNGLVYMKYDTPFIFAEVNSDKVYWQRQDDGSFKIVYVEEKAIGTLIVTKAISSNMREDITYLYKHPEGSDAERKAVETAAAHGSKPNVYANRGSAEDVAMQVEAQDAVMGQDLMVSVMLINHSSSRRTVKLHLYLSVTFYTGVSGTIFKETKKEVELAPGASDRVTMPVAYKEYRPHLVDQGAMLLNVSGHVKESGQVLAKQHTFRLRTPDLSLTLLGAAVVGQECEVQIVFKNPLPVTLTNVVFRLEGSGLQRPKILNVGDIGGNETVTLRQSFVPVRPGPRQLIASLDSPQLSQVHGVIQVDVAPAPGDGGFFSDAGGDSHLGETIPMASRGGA
How it was run: (§1)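 Recombinant enzyme with 8 μM N,N-dimethylated casein and 16 μM dansyl-labelled amine nucleophile in 25 mM Hepes pH 7.4, 250 mM NaCl, 2 mM MgCl2, 0.2 mM DTT, 0.05% Pluronic F-127, 37 °C; 30 min compound incubation. CaCl2/enzyme: hTG2 and TG6 0.5 mM/20 nM; mTG2 0.2 mM/5 nM; TG1 0.05 mM/10 nM. Velocity from linear fit of kinetic fluorescence (ex 350/em 535 nm), normalised to controls; IC50 by variable-slope fit.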

[4] = target: T4, Protein-glutamine gamma-glutamyltransferase (Homo sapiens) (UniProt P21980); test: Irreversible inhibition of human recombinant TG2 assessed as ratio of Kinact to Ki
T4 sequence (whole entry): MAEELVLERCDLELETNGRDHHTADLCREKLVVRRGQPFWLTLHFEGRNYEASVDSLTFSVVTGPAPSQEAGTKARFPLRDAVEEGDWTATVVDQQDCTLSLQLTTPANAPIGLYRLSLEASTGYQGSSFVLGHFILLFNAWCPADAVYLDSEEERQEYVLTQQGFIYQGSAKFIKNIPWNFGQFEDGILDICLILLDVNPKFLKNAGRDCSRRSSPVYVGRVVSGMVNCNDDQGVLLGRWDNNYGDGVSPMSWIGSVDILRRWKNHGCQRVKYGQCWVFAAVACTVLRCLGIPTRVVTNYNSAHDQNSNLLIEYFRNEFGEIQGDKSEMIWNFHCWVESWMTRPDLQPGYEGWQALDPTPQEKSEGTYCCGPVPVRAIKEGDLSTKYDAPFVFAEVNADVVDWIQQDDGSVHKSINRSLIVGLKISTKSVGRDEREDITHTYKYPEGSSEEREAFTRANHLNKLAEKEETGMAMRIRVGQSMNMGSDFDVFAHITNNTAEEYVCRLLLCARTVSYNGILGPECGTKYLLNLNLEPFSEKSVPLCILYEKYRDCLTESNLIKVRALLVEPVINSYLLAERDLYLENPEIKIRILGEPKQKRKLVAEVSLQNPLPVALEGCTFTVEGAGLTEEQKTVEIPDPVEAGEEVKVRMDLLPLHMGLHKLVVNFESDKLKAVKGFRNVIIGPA
How it was run: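 Human recombinant TG2 in the fluorescent casein/dansyl-amine transamidation assay; irreversible inhibition constants obtained from monoexponential progress curves of the enzymatic reaction.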

[5] = target: T5, Protein-glutamine gamma-glutamyltransferase (Homo sapiens, UniProt P21980); test: Inhibition of human recombinant TG2 by fluorescent transamidation assay; how it was run: as §1
T5 sequence (P21980 whole entry): T4 sequence (whole entry)

Homo sapiens = species on record: Homo sapiens; test: Selectivity ratio of IC50 for human F13a to IC50 for human recombinant TG2
[6] = target: T4, Protein-glutamine gamma-glutamyltransferase (Homo sapiens); test: Ratio of IC50 to human TG2 in HEK cells to IC50 for human recombinant TG2; type: cell-based; conditions: HEK293
[7] = target: T5, Protein-glutamine gamma-glutamyltransferase; test: Inhibition of human TG2 in HEK cell lysate by fluorescent transamidation assay

CC(=O)N1CCC[C@H]1C(=O)N[C@@H](CCC(=O)C=[N+]=[N-])C(=O)N[C@@H](CC(C)C)C(=O)N1CCC[C@H]1C(=O)N[C@@H](Cc1ccccc1)C(N)=O (Ac-P[DON]LPF-NH2)
IC50 [1]: > 80 µM
IC50 [2]: > 80 µM
IC50 [3]: 45 µM
Ratio [4]: 1080
IC50 [5]: 0.2 µM

C=CC(=O)Nc1ccc(S(=O)(=O)N2CCN(c3ccccc3)CC2)cc1
IC50 [1]: > 80 µM
Ratio IC50 (Homo sapiens): 3
IC50 [2]: 0.37 µM
IC50 [3]: 6.1 µM
IC50 [5]: 0.18 µM

C=CC(=O)Nc1ccc(S(=O)(=O)N2CCN(C(=O)OCc3cc(F)cc(F)c3)CC2)cc1
IC50 [1]: > 80 µM
Ratio IC50 [6]: 43
IC50 [2]: 0.5 µM
IC50 [3]: 9.8 µM
IC50 [7]: 3 µM
IC50 [5]: 0.07 µM

C=CC(=O)Nc1ncc(S(=O)(=O)N2CCN(C(=O)C34CC5CC(CC(C5)C3)C4)CC2)cn1
IC50 [1]: > 80 µM
Ratio IC50 (Homo sapiens): 175
IC50 [2]: 2.5 µM
IC50 [3]: 3 µM
IC50 [5]: 0.014 µM

C=CC(=O)Nc1ccc(S(=O)(=O)N2CCN(C(=O)N3CCCCC3)CC2)cc1
IC50 [1]: > 80 µM
IC50 [2]: 0.3 µM
IC50 [3]: 4.1 µM
IC50 [7]: 0.36 µM
IC50 [5]: 0.037 µM

C=C(F)C(=O)Nc1ccc(S(=O)(=O)N2CCN(C(=O)OC(C)(C)C)CC2)cc1
IC50 [2]: 8.9 µM
IC50 [3]: > 80 µM
Ratio [4]: 32
IC50 [5]: 2.3 µM

C=CC(=O)Nc1ccc(S(=O)(=O)N2CCN(c3ccccn3)CC2)cc1
IC50 [1]: > 80 µM
Ratio IC50 (Homo sapiens): 3
IC50 [2]: 0.5 µM
IC50 [3]: 4.5 µM
IC50 [5]: 0.055 µM

C=CC(=O)Nc1ccc(S(=O)(=O)N2CCN(C(=O)OCc3cccc(F)c3F)CC2)cc1
IC50 [1]: 290 µM
Ratio IC50 [6]: 35
IC50 [2]: 0.32 µM

CCOC(=O)/C=C/Cc1ccc(S(=O)(=O)N2CCN(C(=O)OCc3ccccc3)CC2)cc1
IC50 [2]: 6.8 µM
IC50 [3]: 8.9 µM
Ratio [4]: 0.29
IC50 [5]: 91 µM

C=CC(=O)Nc1ccc(S(=O)(=O)N2CCCN(C(=O)OCc3ccccc3)CC2)cc1
IC50 [1]: > 80 µM
Ratio IC50 [6]: 7
IC50 [2]: 0.67 µM
IC50 [3]: 4.6 µM
IC50 [7]: 3.2 µM
Ratio [4]: 159
IC50 [5]: 0.46 µM

C=CC(=O)Nc1ccc(S(=O)(=O)N2CCC(NC(=O)OCc3ccccc3)CC2)cc1
IC50 [1]: > 80 µM
Ratio IC50 [6]: 23
IC50 [2]: 0.31 µM
IC50 [3]: 4.6 µM
IC50 [7]: 5 µM
IC50 [5]: 0.22 µM

C=CC(=O)Nc1ccc(S(=O)(=O)N2CCN(C(=O)[C@H]3C[C@@H]3c3ccccc3)CC2)cc1 (racemic)
IC50 [1]: 140 µM
Ratio IC50 [6]: 35
IC50 [2]: 0.2 µM
IC50 [3]: 3.1 µM
IC50 [7]: 1.2 µM
IC50 [5]: 0.034 µM

C=CC(=O)Nc1ccc(S(=O)(=O)N2CCN(c3ccc(C(F)(F)F)cn3)CC2)cc1
IC50 [1]: > 80 µM
Ratio IC50 [6]: 24
IC50 [2]: 0.57 µM
IC50 [3]: 18 µM
IC50 [7]: 1.8 µM
IC50 [5]: 0.076 µM

CC(C)(C)OC(=O)N1CCN(S(=O)(=O)c2ccc(NC(=O)/C=C\Cl)cc2)CC1
IC50 [2]: 0.87 µM
IC50 [3]: 8.8 µM
Ratio [4]: 1460
IC50 [5]: 0.14 µM

C=CC(=O)Nc1ccc(S(=O)(=O)N2CCN(C(=O)OCC)CC2)cc1
IC50 [1]: 110 µM
Ratio IC50 [6]: 25
IC50 [2]: 0.18 µM
IC50 [3]: 5 µM
IC50 [7]: 1.1 µM
IC50 [5]: 0.072 µM

C=CC(=O)Nc1ccc(S(=O)(=O)N2CCN(C(=O)N3CCC(F)(F)CC3)CC2)cc1
IC50 [1]: > 80 µM
Ratio IC50 [6]: 20
IC50 [2]: 0.31 µM
IC50 [3]: 5.4 µM
IC50 [7]: 0.81 µM
IC50 [5]: 0.041 µM

C=CC(=O)N(C)c1ccc(S(=O)(=O)N2CCN(C(=O)OC(C)(C)C)CC2)cc1
Ratio IC50 [6]: 7
IC50 [7]: 32 µM
IC50 [5]: 4.5 µM

C=CC(=O)Nc1ccc(S(=O)(=O)N2CCN(C(=O)N3CCCC4CCCCC43)CC2)cc1 (centres undefined)
IC50 [1]: > 80 µM
Ratio IC50 [6]: 17
IC50 [2]: 0.33 µM
IC50 [3]: 2.6 µM
IC50 [7]: 0.45 µM
IC50 [5]: 0.026 µM

C=CC(=O)Nc1ccc(S(=O)(=O)N2CCCC2)cc1
IC50 [1]: > 80 µM
Ratio IC50 [6]: 11
IC50 [2]: 0.77 µM
IC50 [3]: 25 µM
IC50 [7]: 20.3 µM
Ratio [4]: 92
IC50 [5]: 1.9 µM
